Activity calls are given as the source filed them. The rule behind the calls is not given here.
What was measured:
Rattus norvegicus [1] = species: Rattus norvegicus; experiment: Modulation of [3H]NCS-382 binding to alpha4betadelta GABAA receptor in rat cortical membranes after 1 hr by TopCount scintillation counting method; type: cell membranes
Procedure, shortened: (§1)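 Rat cortical membrane homogenate (50-70 µg protein per well) incubated with 16 nM [³H]NCS-382 and increasing analogue concentrations, 1 hr at 0-4 °C. Bound ligand collected by rapid filtration on GF/C filters and counted by scintillation. Single-point screen at 100 µM; cooperativity factor (α) and modulator Kb obtained by curve fitting. Triplicates, at least three independent experiments.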

Rattus norvegicus [2] = species: Rattus norvegicus; experiment: Modulation of [3H]NCS-382 binding to alpha4betadelta GABAA receptor in rat cortical membranes assessed as [3H]NCS-382 binding at 100 uM after 1 hr by TopCount scintillation counting method relative to control; type: cell membranes; procedure, shortened: as §1
[3] = biological target: GABA-A receptor; alpha-1/beta-2/gamma-2 (Homo sapiens) (UniProt P14867+P47870+P18507); experiment: Modulation of human alpha1beta2gamma2S GABAA receptor expressed in Xenopus laevis oocytes assessed as increase in GABA-induced current at 1 mM at -60 mV holding potential by two-electrode voltage clamp electrophysiology method; type: cell-based
Procedure, shortened: (§2)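 cRNA for human α1β2 (1:1) or α1β2γ2S (5:1:5) subunits injected into X. laevis oocytes (0.9–1.8 ng) and stored at 18 °C in Barth's solution, pH 7.5. Two-electrode voltage clamp in perfused recording solution at pH 7.4. Test compound at 1 mM applied with 1 mM GABA. Currents normalized and given as fold potentiation.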

[4] = biological target: T1, Gamma-aminobutyric acid receptor subunit alpha-1/beta-2/delta (Homo sapiens) (UniProt P14867+P47870+O14764); experiment: (§3) Modulation of human alpha1beta2delta GABAA receptor expressed in Xenopus laevis oocytes assessed as increase in GABA-induced current at 1 mM at -60 mV holding potential by two-electrode voltage clamp electrophysiology method relative to control; type: cell-based
Procedure, shortened: (§4)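 X. laevis oocytes injected with 0.9–1.8 ng cRNA for human α1, β2 and δ subunits (5:1:5) and stored at 18 °C in Barth's solution, pH 7.5. Two-electrode voltage clamp with 3 M KCl electrodes (~2–4 MΩ), perfused with recording solution at pH 7.4. Compound co-applied with 1 mM GABA. Initial and rebound currents expressed as fold increase over the 1 mM GABA response, mean ± S.E.M.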

[5] = biological target: T1, Gamma-aminobutyric acid receptor subunit alpha-1/beta-2/delta (Homo sapiens); experiment: as §3, with “by measuring rebound current” for “at 1 mM”, “potential measured after termination of compound application” for “potential”; type: cell-based; procedure, shortened: as §4
[6] = biological target: GABA-A receptor; GABA-A site (alpha1/beta2 interface) (Homo sapiens) (UniProt P14867+P47870); experiment: Modulation of human alpha1beta2 GABAA receptor expressed in Xenopus laevis oocytes assessed as increase in GABA-induced current at 1 mM at -60 mV holding potential by two-electrode voltage clamp electrophysiology method; type: cell-based; procedure, shortened: as §2
[7] = biological target: T1, Gamma-aminobutyric acid receptor subunit alpha-1/beta-2/delta (Homo sapiens); experiment: Agonist activity at human alpha1beta2delta GABAA receptor expressed in Xenopus laevis oocytes assessed as increase in current amplitude at 1 mM at -60 mV holding potential by two-electrode voltage clamp electrophysiology method; type: cell-based; procedure, shortened: as §4
[8] = biological target: T1, Gamma-aminobutyric acid receptor subunit alpha-1/beta-2/delta (Homo sapiens); experiment: as §3, with “current by measuring rebound current” for “current”, “potential measured after termination of compound application” for “potential”; type: cell-based; procedure, shortened: as §4

Kb (Rattus norvegicus [1])	%max (Rattus norvegicus [2])	SMILES	further results
	185%	CCOC(=O)C1=C(C)NC(=S)NC1c1cccc(O)c1 (stereo not given)	pKb (Rattus norvegicus [1]): 3.96; Activity [3]: inactive; fold change (FC) [4]: 2.9; Activity [5]: Dose-dependent effect; Activity [6]: inactive; Activity [7]: inactive
	171%	CCOC(=O)C1=C(C)NC(=S)N[C@@H]1c1cccc(O)c1	pKb (Rattus norvegicus [1]): 3.48
	130%	CCOC(=O)C1=C(C)N(CC)C(=S)NC1c1cccc(O)c1 (stereo not given)	
	208%	CCOC(=O)C1=C(C)NC(=S)N[C@H]1c1cccc(O)c1	pKb (Rattus norvegicus [1]): 3.95
87 µM	177%	CCOC(=O)C1=C(C)N(C)C(=S)NC1c1cccc(O)c1 (stereo not given)	pKb (Rattus norvegicus [1]): 4.06; Activity [3]: inactive; fold change (FC) [4]: 3.1; Activity [8]: Active; Activity [6]: inactive; Activity [7]: inactive
	130%	CCOC(=O)C1=C(C(C)C)NC(=S)NC1c1cccc(O)c1 (stereo not given)	
	245%	CCOC(=O)C1=C(CC)NC(=S)NC1c1cccc(O)c1 (stereo not given)	pKb (Rattus norvegicus [1]): 3.98; Activity [3]: inactive; fold change (FC) [4]: 1.4; Activity [8]: Active; Activity [6]: inactive; Activity [7]: inactive
	198%	CCCC1=C(C(=O)OCC)C(c2cccc(O)c2)NC(=S)N1 (stereo not given)	
inactive	inactive	CCOC(=O)C1=C(C)NC(=S)NC1c1cccc(C)c1 (stereo not given)	
	130%	CCOC(=O)C1=C(C(C)(C)C)NC(=S)NC1c1cccc(O)c1 (stereo not given)	
inactive	inactive	CCOC(=O)C1=C2CCCN2C(=S)NC1c1cccc(O)c1 (stereo not given)	
inactive	inactive	CCOC(=O)C1=C(C)N(c2ccccc2)C(=S)NC1c1cccc(O)c1 (stereo not given)	
inactive	inactive	CCOC(=O)C1=C(C)NC(=O)NC1c1cccc(O)c1 (stereo not given)	Activity [3]: inactive; fold change (FC) [4]: 6.2; Activity [6]: inactive; Activity [7]: inactive
inactive	inactive	CCCCN1C(=S)NC(c2cccc(O)c2)C(C(=O)OCC)=C1C (stereo not given)	
	194%	COC(=O)C1=C(C)NC(=S)NC1c1cccc(O)c1 (stereo not given)	pKb (Rattus norvegicus [1]): 3.46; Activity [3]: inactive; fold change (FC) [4]: 1.3; Activity [8]: Active; Activity [6]: inactive; Activity [7]: inactive
inactive	inactive	COC(=O)C1=C(C)N(C)C(=S)NC1c1cccc(O)c1 (stereo not given)	
inactive	inactive	CCOC(=O)C1=C(C)N(Cc2ccccc2)C(=S)NC1c1cccc(O)c1 (stereo not given)	
inactive	inactive	CCOC(=O)C1=C(C)N(C)C(=S)N(C)C1c1cccc(O)c1 (stereo not given)	

The remaining lines, values behind:

SMILES	Kb (Rattus norvegicus [1])	%max (Rattus norvegicus [2])	further results
CCOC(=O)C1=C(C)NC(=S)NC1c1ccc(C)cc1 (stereo not given)	inactive	inactive	
CCOC(=O)C1=C(C)NC(=S)NC1c1cccnc1 (stereo not given)	inactive	inactive	
CCOC(=O)C1=C(c2ccccc2)NC(=S)NC1c1cccc(O)c1 (stereo not given)	inactive	inactive	
CC1=C(C(=O)OCc2ccccc2)C(c2cccc(O)c2)NC(=S)N1 (stereo not given)	inactive	inactive	
CCC(=O)C1=C(CC)NC(=S)NC1c1cccc(O)c1 (stereo not given)		130%	
CCOC(=O)C1=C(C)NC(=S)NC1c1cc(O)cc(O)c1 (stereo not given)		247%	pKb (Rattus norvegicus [1]): 3.83
CCOC(=O)C1=C(C)NC(=S)NC1c1ccnn1C (stereo not given)	inactive	inactive	
CCOC(=O)C1=C(C)NC(=S)NC1c1ccc(O)c(O)c1 (stereo not given)		246%	pKb (Rattus norvegicus [1]): 3.68; Activity [3]: inactive; fold change (FC) [4]: 2.7; Activity [8]: Active; Activity [6]: inactive; Activity [7]: inactive
CC1=C(C(=O)O)C(c2cccc(O)c2)NC(=S)N1 (stereo not given)	inactive	inactive	
CCOC(=O)C1=C(C)N=C(S)NC1c1cccc([N+](=O)[O-])c1 (stereo not given)	inactive	inactive	
CC(=O)C1=C(C)NC(=S)NC1c1cccc(O)c1 (stereo not given)		130%	
CCOC(=O)C1=C(C)NC(=S)NC1c1ccccc1 (stereo not given)	inactive	inactive	
CCOC(=O)C1=C(C)NC(=S)NC1c1ccc(O)cc1 (stereo not given)	inactive	inactive	
CCOC(=O)C1=C(C)NC(=O)NC1c1ccccc1 (stereo not given)	inactive	inactive	
CCOC(=O)C1=C(C)NC(=S)NC1c1cccc(OC)c1 (stereo not given)	inactive	inactive	
COC(=O)C1=C(C)NC(=O)NC1c1ccccc1 (stereo not given)	inactive		Activity [3]: inactive; fold change (FC) [4]: 5.9; Activity [6]: inactive; Activity [7]: inactive
CCN(CC)C(=O)C1=C(C)NC(=S)NC1c1cccc(O)c1 (stereo not given)	inactive	inactive	
CCOC(=O)C1=C(C)NC(=S)NC1c1cn(-c2ccccc2)nn1 (stereo not given)	inactive	inactive	
CCOC(=O)C1=C(C)NC(=S)NC1c1cccc(F)c1 (stereo not given)	inactive	inactive	
CCOC(=O)C1=C(C)N=C(S)NC1C (stereo not given)	inactive	inactive	
CCOC(=O)C1=C(C)NC(=S)NC1c1cccc(Cl)c1 (stereo not given)	inactive	inactive	

Source: ChEMBL document CHEMBL4190247, “Monastrol, a 3,4-dihydropyrimidin-2(1H)-thione, as structural scaffold for the development of modulators for GHB high-affinity binding sites and α1β2δ GABAA receptors” (Eur J Med Chem, 2017)
